“Also recorded” adds a separate entry of the source. Where two headings read alike, the source gives them in different places.
What was measured:
[1] = tested on: non-transfected HL-1 cells; assay: LDH assay, protection from H2O2-induced cell death, untransfected cells; conditions: for Protection against H2O2-induced cytotoxicity in non-transfected HL-1 cells: 750 μM H2O2, LDH assay
[2] = tested on: A3AR-transfected HL-1 cells; assay: LDH assay, protection from H2O2-induced cell death, hA3AR-transfected cells; type: cell-based, mouse; conditions: for Protection against H2O2-induced cytotoxicity in A3AR-transfected HL-1 cells: 750 μM H2O2; for IC50: HL-1, read-out: Protection from cell death induced by H2O2, transfected cells, IC50; for EC50: read-out: Protection of A3 AR-transfected cells against H2O2, EC50 (lactate dehydrogenase release)
[3] = target: T1, hA2AAR (Homo sapiens, UniProt P29274); conditions: read-out: Binding, Ki, A2A; [3H]CGS21680; previously reported; cited from earlier work
[4] = target: T2, hA3AR (Homo sapiens, UniProt P0DMS8); assay: cAMP assay, inhibition of forskolin-stimulated cAMP, CHO cells; type: cell-based
T2 sequence (P0DMS8 1-318): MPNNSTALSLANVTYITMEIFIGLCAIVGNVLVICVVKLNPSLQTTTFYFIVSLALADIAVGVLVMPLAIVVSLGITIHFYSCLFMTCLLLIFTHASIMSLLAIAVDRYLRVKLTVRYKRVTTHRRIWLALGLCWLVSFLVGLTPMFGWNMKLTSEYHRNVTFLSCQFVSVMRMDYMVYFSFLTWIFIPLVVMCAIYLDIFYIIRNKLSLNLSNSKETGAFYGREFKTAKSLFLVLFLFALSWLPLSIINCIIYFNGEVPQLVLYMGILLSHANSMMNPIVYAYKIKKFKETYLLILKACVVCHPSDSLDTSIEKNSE
Summary of the method: (§1)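 Stably transfected CHO cells (A1, A2A or A3AR) were seeded overnight at 37 °C, then given DMEM with 50 mM HEPES, 10 μM rolipram, 3 U/ml adenosine deaminase and rising test compound, for 30 min at 37 °C. For A1/A3, 10 μM forskolin was added for 15 min more; A2A plates were incubated 45 min. Cells were lysed in 0.1 M HCl; cAMP by immunoassay at 405 nm.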

[5] = target: T2, hA3AR; conditions: read-out: Binding, Ki, A3; [125I]AB-MECA; previously reported; cited from earlier work
[6] = target: T1, hA2AAR; assay: cAMP assay, stimulation of cAMP, CHO cells; type: cell-based
Summary of the method: as §1

[7] = target: T3, hA1AR (Homo sapiens, UniProt P30542); assay: cAMP assay, inhibition of forskolin-stimulated cAMP, CHO cells; type: cell-based
T3 sequence (P30542 1-326): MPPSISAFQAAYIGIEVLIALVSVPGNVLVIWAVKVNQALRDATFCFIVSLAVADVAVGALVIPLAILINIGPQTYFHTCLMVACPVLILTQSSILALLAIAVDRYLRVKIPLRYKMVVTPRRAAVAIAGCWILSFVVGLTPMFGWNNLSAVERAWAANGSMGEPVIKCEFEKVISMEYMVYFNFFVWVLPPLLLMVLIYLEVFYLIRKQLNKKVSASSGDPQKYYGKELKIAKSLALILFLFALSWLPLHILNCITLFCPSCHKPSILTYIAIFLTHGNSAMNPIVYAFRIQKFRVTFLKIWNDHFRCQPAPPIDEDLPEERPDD
Summary of the method: as §1

[8] = target: T3, hA1AR; conditions: read-out: Binding, Ki, A1; [3H]CCPA; previously reported; cited from earlier work
[9] = tested on: A3AR-transfected HL-1 cells; assay: Luminescent caspase 3/7 assay of H2O2-induced apoptosis; type: cell-based, mouse; conditions: dendrimer 10 μM 1 h before 400 μM H2O2, 3 h
Summary of the method: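 HL-1 cells transfected with hA3AR were seeded at 30,000 cells/well and incubated overnight at 37 °C, then switched to DMEM with Ca/Mg. Dendrimer (10 μM) was added 1 h before H2O2 (400 μM) and kept throughout, with 3 h at 37 °C. An equal volume of Caspase-Glo 3/7 reagent was added for 90 min at room temperature before reading luminescence. Three independent experiments in triplicate, mean ± SD.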

[10] = target: T3, hA1AR; assay: Radioligand membrane binding, [3H]CCPA, stably transfected CHO cells; conditions: read-out: Binding, Ki app, A1, dendrimer concentration, mean ± SEM, n = 3
[11] = target: T1, hA2AAR; assay: Radioligand membrane binding, [3H]CGS21680, stably transfected HEK cells; conditions: read-out: Binding, Ki app, A2A, dendrimer concentration, mean ± SEM, n = 3
[12] = target: T2, hA3AR; assay: Radioligand membrane binding, [125I]AB-MECA, stably transfected CHO cells

T1 sequence (P29274 whole entry): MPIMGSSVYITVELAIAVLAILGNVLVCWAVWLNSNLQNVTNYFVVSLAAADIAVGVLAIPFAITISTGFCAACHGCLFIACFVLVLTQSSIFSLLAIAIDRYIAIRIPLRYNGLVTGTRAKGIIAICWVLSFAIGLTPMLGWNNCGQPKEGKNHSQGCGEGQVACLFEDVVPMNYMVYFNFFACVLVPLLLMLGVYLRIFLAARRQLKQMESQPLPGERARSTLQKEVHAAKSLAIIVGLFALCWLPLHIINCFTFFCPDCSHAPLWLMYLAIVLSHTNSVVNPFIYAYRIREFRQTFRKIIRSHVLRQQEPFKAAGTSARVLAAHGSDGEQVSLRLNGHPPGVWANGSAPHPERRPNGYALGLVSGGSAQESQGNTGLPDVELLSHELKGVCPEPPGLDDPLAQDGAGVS

OC[C@H]1O[C@@H](n2cnc3c(NC4CCCC4)nc(Cl)nc32)[C@H](O)[C@@H]1O [CCPA, 2-Chloro-N^6-cyclopentyladenosine]
Protection against H2O2-induced cytotoxicity in non-transfected HL-1 cells [1]: did not protect

CCNC(=O)[C@H]1O[C@@H](n2cnc3c(N)nc(NCCc4ccc(CCC(=O)O)cc4)nc32)[C@H](O)[C@@H]1O [CGS21680, 2-[p-(2-carboxyethyl)phenylethyl-amino]-5′-N-ethylcarboxamidoadenosine]
Protection against H2O2-induced cytotoxicity in non-transfected HL-1 cells [1]: protected; also recorded: protective
IC50 ([1]; Mus musculus, HL-1, read-out: Protection from cell death induced by H2O2, untransfected cells, IC50): 7100 ± 2400 nM

CNC(=O)[C@H]1O[C@@H](n2cnc3c(NCc4cccc(I)c4)nc(Cl)nc32)[C@H](O)[C@@H]1O [Cl-IB-MECA, 2-chloro-N^6-(3-iodobenzyl)-5′-N-methylcarboxamidoadenosine]
Protection against H2O2-induced cytotoxicity in A3AR-transfected HL-1 cells ([2]; LDH assay): revealed protection
IC50 ([2]; Mus musculus): 7900 ± 2300 nM
Protection against H2O2-induced cytotoxicity in non-transfected HL-1 cells [1]: neither IB-MECA nor Cl-IB-MECA gave protection

CNC(=O)[C@H]1O[C@@H](n2cnc3c(NCc4cccc(I)c4)ncnc32)[C@H](O)[C@@H]1O [IB-MECA, N^6-(3-iodobenzyl)-5′-N-methylcarboxamidoadenosine]
Protection against H2O2-induced cytotoxicity in A3AR-transfected HL-1 cells ([2]; LDH assay): revealed protection
EC50 ([2]; Mus musculus, HL-1, 4 h): 3800 nM
IC50 ([2]; Mus musculus): 3800 ± 1400 nM
Protection against H2O2-induced cytotoxicity in non-transfected HL-1 cells [1]: neither IB-MECA nor Cl-IB-MECA gave protection

CCOC(=O)C1=C(C)NC(c2ccccc2)=C(C(=O)OCc2ccccc2)C1C#Cc1ccccc1 (stereo not drawn) [MRS1191]
Effect of A3 antagonist on protection afforded by IB-MECA from H2O2-induced cell death ([2]; MRS1191 10 μM 1 h before IB-MECA 30 μM, 750 μM H2O2, 4 h, transfected HL-1 cells): prevented the protection

CCNC(=O)[C@H]1O[C@@H](n2cnc3c(N)ncnc32)[C@H](O)[C@@H]1O [NECA, 5′-N-ethylcarboxamidoadenosine]
EC50 ([2]; 750 μM H2O2, 4 h): 3900 nM
Protection against H2O2-induced cytotoxicity in non-transfected HL-1 cells [1]: protected; also recorded: protective

N-(2-Aminoethyl)-ADAC [compound 4]
Ki [3]: 300 ± 20 nM
Agonist efficacy in cAMP assay, A3AR (inhibition) [4]: potent full agonist
Ki [5]: 9.5 ± 2 nM
Agonist efficacy in cAMP assay, A2AAR (stimulation) [6]: potent full agonist
Agonist efficacy in cAMP assay, A1AR (inhibition) [7]: potent full agonist
Ki [8]: 43 ± 5 nM

PAMAMG5.5-1(AF488-ED) [compound 7]
Activity in assay of A3AR-mediated cAMP inhibition at 10 μM ([4]; 10 μM): inactive
Effect on H2O2-induced apoptosis (caspase 3/7 luminescence) [9]: did not significantly decrease; also recorded: not by 7

PAMAMG5.5-1(AF488-ED)-60(N-(2-aminoethyl)-ADAC) [compound 8]
Ki [10]: 140 ± 65 nM
Protection against H2O2-induced cytotoxicity in A3AR-transfected HL-1 cells ([2]; LDH assay): highly potent
IC50 value less than those of monomeric A3AR agonists IB-MECA and Cl-IB-MECA ([2]; A3AR-transfected HL-1 cells, LDH assay): 100- to 200 fold
Selectivity in assay of adenylate cyclase inhibition / AR activation ([4]; versus A1 and A2AARs): nonselective; also recorded: nonselectively
Ki [11]: 80 ± 17 nM
Protection against H2O2-induced cytotoxicity in non-transfected HL-1 cells [1]: did not show cytoprotection
Effect on H2O2-induced apoptosis (caspase 3/7 luminescence) [9]: significantly decreased; also recorded: significant protection
Ki ([12]; read-out: Binding, Ki app, A3, [125I]AB-MECA, dendrimer concentration, mean ± SEM, n = 3): 15 ± 4 nM
Selectivity for the A3AR in binding ([12]; versus A1 and A2AARs): only slightly selective
